{"source": "paper PMC5200953", "about": "(Dalton transactions (Cambridge, England : 2003), 2015)", "key": {"[1]": {"system": "sstr2-transfected HCT116 cells", "experiment": "Cellular internalization assay", "assay_type": "cell-based"}, "[2]": {"experiment": "Biodistribution in mice bearing subcutaneous sstr2-transfected HCT116 tumours", "assay_type": "in vivo", "conditions": "mouse, n = 4; for tissue uptake at 1 h: 1 h p.i.; for tissue uptake at 4 h: 4 h p.i.; for tissue uptake at 24 h: 24 h p.i.", "in_short": "(§1)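 Mice with subcutaneous sstr2-transfected HCT116 tumours received the 64Cu-labelled test conjugate. Activity was measured in blood, liver, kidney, muscle, bone, adrenal, pancreas and tumour at 1, 4 and 24 h p.i. A blocking group received co-administered Y3-TATE, assessed at 4 h p.i. Tumour-to-blood, -muscle, -kidney and -liver ratios were calculated. n = 4 per group; P-values were reported for group comparisons.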"}, "[3]": {"system": "sstr2-transfected HCT116 tumours", "experiment": "Biodistribution in mice bearing subcutaneous sstr2-transfected HCT116 tumours", "assay_type": "in vivo", "in_short": "as §1"}, "[4]": {"experiment": "PET/CT imaging at 2 h p.i. in mice bearing sstr2-transfected HCT116 xenografts", "assay_type": "in vivo", "conditions": "mouse, tumour, tumour standard uptake value (SUV), n = 2", "in_short": "(§2)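 PET/CT imaging was done at 2 h p.i. with the 64Cu-labelled test conjugate. Mice bore subcutaneously implanted sstr2-transfected HCT116 xenografts. The blocked mouse was co-administered Y3-TATE (10 mg/kg). Tumour standard uptake value (SUV) was read from the images.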"}, "[5]": {"system": "sstr2-transfected HCT116 tumours", "experiment": "PET/CT imaging at 2 h p.i. in mice bearing sstr2-transfected HCT116 xenografts", "assay_type": "in vivo", "conditions": "with the exception of kidneys", "in_short": "as §2"}}, "note": "Entries after “also recorded” stand apart in the source; their conditions may differ.", "data": [{"smiles": "C[C@@H](O)[C@H](NC(=O)[C@@H]1CSSC[C@H](NC(=O)[C@@H](Cc2ccccc2)NC(=O)Cn2cc(CN3CCCN4CCN(CCCN(CP(=O)(O)O)CC4)CC3)nn2)C(=O)N[C@@H](Cc2ccc(O)cc2)C(=O)N[C@H](Cc2c[nH]c3ccccc23)C(=O)N[C@@H](CCCCN)C(=O)N[C@@H]([C@@H](C)O)C(=O)N1)C(=O)O", "note": "(64Cu complex, metal not drawn) [Compound 6]", "values": [{"measurement": "internalized", "setting": "[1]; after 4 h, sstr2-transfected HCT116 cells", "value": 38, "unit": "%ID/mg protein"}, {"measurement": "surface bound, and thus internalized 6, blocked by excess Y3-TATE", "setting": "[1]; cells pre-incubated with excess Y3-TATE, P < 0.0001, n = 3", "value": "More than 95%"}, {"measurement": "internalization, in words", "setting": "[1]; sstr2-transfected HCT116 cells", "value": "internalized rapidly and specifically; also recorded: quickly bound to the cell surface, and was steadily internalized"}, {"measurement": "tissue uptake at 1 h", "setting": "[2]; adrenal, Adrenal uptake", "value": "1.14 ± 0.46", "unit": "%ID/g"}, {"measurement": "tissue uptake at 4 h", "setting": "[2]; adrenal, Adrenal uptake, blocked with co-administration of Y3-TATE", "value": "0.37 ± 0.05", "unit": "%ID/g"}, {"measurement": "tissue uptake at 4 h", "setting": "[2]; adrenal, Adrenal uptake", "value": "1.24 ± 0.4", "unit": "%ID/g"}, {"measurement": "tissue uptake at 1 h", "setting": "[2]; blood, Blood uptake", "value": "0.34 ± 0.13", "unit": "%ID/g"}, {"measurement": "tissue uptake at 4 h", "setting": "[2]; blood, Blood uptake, blocked with co-administration of Y3-TATE", "value": "0.22 ± 0.04", "unit": "%ID/g"}, {"measurement": "tissue uptake at 4 h", "setting": "[2]; blood, Blood uptake", "value": "0.2 ± 0.03", "unit": "%ID/g"}, {"measurement": "tissue uptake at 24 h", "setting": "[2]; blood, Blood uptake", "value": "0.15 ± 0.06", "unit": "%ID/g"}, {"measurement": "tissue uptake at 1 h", "setting": "[2]; bone, Bone uptake", "value": "0.46 ± 0.16", "unit": "%ID/g"}, {"measurement": "tissue uptake at 4 h", "setting": "[2]; bone, Bone uptake, blocked with co-administration of Y3-TATE", "value": "0.2 ± 0.04", "unit": "%ID/g"}, {"measurement": "tissue uptake at 4 h", "setting": "[2]; bone, Bone uptake", "value": "0.5 ± 0.24", "unit": "%ID/g"}, {"measurement": "tissue uptake at 24 h", "setting": "[2]; bone, Bone uptake", "value": "0.35 ± 0.1", "unit": "%ID/g"}, {"measurement": "tissue uptake at 1 h", "setting": "[2]; kidney, Kidney uptake", "value": "15.9 ± 3.03", "unit": "%ID/g"}, {"measurement": "tissue uptake at 4 h", "setting": "[2]; kidney, Kidney uptake, blocked with co-administration of Y3-TATE", "value": "16.1 ± 5.03", "unit": "%ID/g"}, {"measurement": "tissue uptake at 4 h", "setting": "[2]; kidney, Kidney uptake", "value": "21 ± 2.84", "unit": "%ID/g"}, {"measurement": "tissue uptake at 24 h", "setting": "[2]; kidney, Kidney uptake", "value": "14.7 ± 2.53", "unit": "%ID/g"}, {"measurement": "tissue uptake at 1 h", "setting": "[2]; liver, Liver uptake", "value": "1.13 ± 0.16", "unit": "%ID/g"}, {"measurement": "tissue uptake at 4 h", "setting": "[2]; liver, Liver uptake, blocked with co-administration of Y3-TATE", "value": "1.32 ± 0.3", "unit": "%ID/g"}, {"measurement": "tissue uptake at 4 h", "setting": "[2]; liver, Liver uptake", "value": "1.3 ± 0.1", "unit": "%ID/g"}, {"measurement": "tissue uptake at 24 h", "setting": "[2]; liver, Liver uptake", "value": "1.05 ± 0.1", "unit": "%ID/g"}, {"measurement": "tissue uptake at 1 h", "setting": "[2]; muscle, Muscle uptake", "value": "0.22 ± 0.15", "unit": "%ID/g"}, {"measurement": "tissue uptake at 4 h", "setting": "[2]; muscle, Muscle uptake, blocked with co-administration of Y3-TATE", "value": "0.09 ± 0.03", "unit": "%ID/g"}, {"measurement": "tissue uptake at 4 h", "setting": "[2]; muscle, Muscle uptake", "value": "0.07 ± 0.02", "unit": "%ID/g"}, {"measurement": "tissue uptake at 24 h", "setting": "[2]; muscle, Muscle uptake", "value": 0.06, "unit": "%ID/g"}, {"measurement": "tissue uptake at 1 h", "setting": "[2]; pancreas, Pancreas uptake", "value": "6.71 ± 0.22", "unit": "%ID/g"}, {"measurement": "tissue uptake at 4 h", "setting": "[2]; pancreas, Pancreas uptake, blocked with co-administration of Y3-TATE", "value": "0.3 ± 0.07", "unit": "%ID/g"}, {"measurement": "tissue uptake at 4 h", "setting": "[2]; pancreas, Pancreas uptake", "value": "4.41 ± 0.95", "unit": "%ID/g"}, {"measurement": "tissue uptake at 24 h", "setting": "[2]; pancreas, Pancreas uptake", "value": "1.84 ± 0.64", "unit": "%ID/g"}, {"measurement": "tissue uptake at 1 h", "setting": "[2]; tumour, Tumour uptake", "value": "4.73 ± 1.17", "unit": "%ID/g"}, {"measurement": "tissue uptake at 4 h", "setting": "[2]; tumour, Tumour uptake, blocked with co-administration of Y3-TATE", "value": "0.69 ± 0.22", "unit": "%ID/g"}, {"measurement": "tissue uptake at 4 h", "setting": "[2]; tumour, Tumour uptake", "value": "7.54 ± 1.43", "unit": "%ID/g"}, {"measurement": "tissue uptake at 24 h", "setting": "[2]; tumour, Tumour uptake", "value": "4.39 ± 1.71", "unit": "%ID/g"}, {"measurement": "kidney uptake, in words", "setting": "[3]; 1, 4, and 24 h p.i.", "value": "consistently high uptake"}, {"measurement": "uptake in sstr2-expressing organs (adrenal, pancreas, tumour), in words", "setting": "[3]; 1, 4, and 24 h p.i.", "value": "high tracer uptake"}, {"measurement": "blocking of tumour uptake by co-administered Y3-TATE", "setting": "[3]; 4 h p.i., P < 0.0001, n = 4", "value": 91, "unit": "%"}, {"measurement": "blocking of adrenal uptake by co-administered Y3-TATE", "setting": "[3]; 4 h p.i., P = 0.0051, n = 4", "value": 70, "unit": "%"}, {"measurement": "in vivo stability of the copper complex, in words", "setting": "[3]; inferred from relatively low liver activity", "value": "reasonable in vivo stability"}, {"measurement": "time of maximum tumour uptake", "setting": "[3]; p.i., n = 4", "value": 4, "unit": "h"}, {"measurement": "SUV at 2 h", "setting": "[4]", "value": "2.25 ± 0.49", "unit": "SUV"}, {"measurement": "tumour uptake and contrast by PET/CT, in words", "setting": "[5]", "value": "excellent tumour uptake and contrast"}]}]}
